# This is a sample that favours compounds with a hit; in the whole collection about 3% have one here.
# UBC13 inh – blocks human UBC13 polyubiquitin chain formation. P61088. inhibition, % at 20 µM. TR-FRET. hit rate 0.47% among 330,000. AID 485273; in the data active means inhibition above about 45%, passing the limit was not always enough
# SENP8 block-1 – inhibitors of human SENP8 protease | hit rate 1.2% among 330,000 | inhibition, % at 10 µM | AID 2540 | Q96LD8 | purified SENP8, Z-RLRGG-aminoluciferin cleavage, luminescence; in the data active means inhibition above about 50%
# SENP7 inh – blocks the human protease SENP7. Q9BQF6. AID 434973. hit rate 1.5% among 330,000. recombinant SENP7, Z-RLRGG-aminoluciferin luminescence, 40 min. inhibition, % at 5 µM;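 active means inhibition above about 50% at the single test dose, limit read from the data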;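 further: plate controls were DMSO with enzyme for no effect and no enzyme buffer wells for full effect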
# SENP8 block-2 – SENP8 (human) protease inhibition; recombinant SENP8, Nedd8 substrate fluorescence; inhibition, % at 20 µM; hit rate 0.64% among 360,000; in the data active means inhibition mostly above about 40%, no sharp cut-off; inactive means mostly below about 27%
# SENP6 inh – inhibitors of human SENP6 protease. Q9GZR1. inhibition, % at 10 µM. hit rate 1.8% among 330,000. Recombinant SENP6 catalytic domain, aminoluciferin luminescence;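 active means inhibition above about 50% at the single tested dose, limit read from the data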;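 further: plate controls were DMSO wells with enzyme for no effect and DMSO wells lacking enzyme for full effect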
# Target sequence (Q9GZR1 628-1112 limits assumed): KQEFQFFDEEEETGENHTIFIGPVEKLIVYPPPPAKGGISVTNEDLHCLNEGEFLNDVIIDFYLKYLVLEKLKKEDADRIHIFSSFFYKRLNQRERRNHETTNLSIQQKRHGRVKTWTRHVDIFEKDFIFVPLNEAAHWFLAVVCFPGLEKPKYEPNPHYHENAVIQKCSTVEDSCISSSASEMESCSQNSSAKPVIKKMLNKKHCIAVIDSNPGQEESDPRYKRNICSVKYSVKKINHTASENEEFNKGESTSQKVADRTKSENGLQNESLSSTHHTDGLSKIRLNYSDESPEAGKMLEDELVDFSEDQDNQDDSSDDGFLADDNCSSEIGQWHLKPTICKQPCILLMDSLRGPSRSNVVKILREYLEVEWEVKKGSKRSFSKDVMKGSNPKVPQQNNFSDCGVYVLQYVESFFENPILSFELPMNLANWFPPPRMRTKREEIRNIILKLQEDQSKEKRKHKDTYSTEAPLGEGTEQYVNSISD
# Apaf-1 inh – inhibitors of human Apaf-1 apoptosome; inhibition, % at 20 µM; reconstituted apoptosome caspase-3 activity, DEVD-Rh110 fluorescence; hit rate 0.71% among 330,000; AID 489030; active means inhibition of at least 40% at 20 µM;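 further: plate controls were DMSO wells for no effect and DEVD-CHO caspase inhibitor wells for full effect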
#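 Material: biochemical Apaf-1 apoptosome reconstitution. Medium: Hepes buffer, pH 7.5. Also added: cytochrome c activation, bis-DEVD rhodamine 110 substrate. Timing: 30 min compound preincubation, 50 min activation, room temperature. Measured by: rhodamine 110 fluorescence at Ex 480/Em 540 nm.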
# SENP8 confirm – human SENP8 inhibition, confirmed. hit rate 40% among 6,200. Recombinant SENP8, Z-RLRGG-aminoluciferin luminescence, 60 min. AID 488912. shares compounds with SENP7 inh. inhibition, % at 12.5 µM;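 active means mean inhibition across replicates above about 50%, limit read from the data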
# SENP6 conf – human SENP6 inhibition, confirmed; shares compounds with SENP7 inh; recombinant SENP6, Z-RLRGG-aminoluciferin luminescence; inhibition, % at 12.5 µM; hit rate 58% among 6,200
# SENP7 confirm – human SENP7 inhibition, confirmed; shares compounds with SENP7 inh; inhibition, % at 12.5 µM; recombinant SENP7, Z-RLRGG-aminoluciferin luminescence, 40 min; hit rate 69% among 6,200
# Casp3 SENP sel – caspase-3 inhibition (SENP selectivity assay) | shares compounds with SENP7 inh | hit rate 60% among 6,200 | purified caspase-3, Z-DEVD-aminoluciferin luminescence, 60 min | inhibition, % at 12.5 µM;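 active means mean inhibition above about 50%, limit read from the data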;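 further: plate controls were enzyme with DMSO for no effect and wells without caspase-3 for full effect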
# Luc interf – interferes with luciferase luminescence in SENP counter-screen; inhibition, % at 12.5 µM; AID 488919; shares compounds with SENP7 inh; Pre-incubated SENP8/Z-RLRGG-aminoluciferin, luciferase luminescence interference; hit rate 39% among 6,200;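 active means mean inhibition above about 50% when retested at one dose, limit read from the data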;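 further: plate controls were DMSO wells with completed reaction for no effect and substrate without enzyme for full effect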
# Numbers without * were called inactive; · = not tested or not shown.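 How the source made its calls, unless noted: active means mean inhibition above about 50% in the one-dose retest (limit read from the data); inactive means the rest.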
SMILES,UBC13 inh,SENP8 block-1,SENP7 inh,SENP8 block-2,SENP6 inh,Apaf-1 inh,SENP8 confirm,SENP6 conf,SENP7 confirm,Casp3 SENP sel,Luc interf
CC1CCc2cc(F)cc3c(O)c(C(=O)NCCN(C)C)c(=O)n1c23 (centres undefined),36,-1,6,-92,9,3,·,·,·,·,·
O=C(NCc1cccnc1)c1cc(C(=O)NCc2cccnc2)cc([N+](=O)[O-])c1,·,·,·,9,·,·,·,·,·,·,·
O=C(O)c1ccc(-n2nnc3ccccc32)c([N+](=O)[O-])c1,-9,-8,0,10,-26,5,·,·,·,·,·
Cc1cc(NC(=O)c2ccc3c(c2)OCO3)ccc1NC(=O)c1ccco1,4,91*,92*,21,91*,-6,8,90*,100*,96*,90*
O=C(O)c1ccc(-c2nc(-c3ccc(Cl)c(Cl)c3)cs2)cc1,-13,74*,79*,-95,86*,6,90*,92*,94*,72*,68*
NS(=O)(=O)c1ccc(N=Nc2ccc(O)c3ncccc23)cc1,-191,18,6,35,11,11,·,·,·,·,·
CCOC(=O)C1CCN(c2nc(N)c3c(N)nc(SCC(=O)O)cc3c2C#N)CC1,·,·,·,-415,·,·,·,·,·,·,·
Cc1ccc(-c2nc3cc(N)ccc3o2)c(C)c1,12,69*,67*,-482,83*,-1,58*,73*,92*,55*,28
Cc1nnc(SCC(=O)NC2CCCc3c2cnn3-c2ccccc2F)o1 (centres undefined),-7,-8,8,12,-8,-4,·,·,·,·,·
CC(C)(C)NC(=O)C[C@H]1C[C@H](C(=O)N2CCCCC2)[C@@]2(CCc3ccccc3)c3[nH]c4cc(-c5ccco5)ccc4c3CCN2C1=O,·,·,5,-370,·,15,·,·,·,·,·
CN(/N=C\c1ccc(O)c(O)c1)c1nc(-c2ccccc2)cc(-c2ccccc2)n1,-1,-9,-1,-15,-3,18,·,·,·,·,·
C=CCN(C(=O)c1csnn1)C(C(=O)NCc1ccccc1)c1cccs1 (centres undefined),-2,-3,7,2,5,-2,·,·,·,·,·
COc1cc(OC)cc(C(=O)NC(C(=O)Nc2ccc3c(c2)OCCO3)C(C)C)c1 (centres undefined),-1,2,1,16,0,6,·,·,·,·,·
Cc1ccc(-n2nc3ccc(NC(=O)C(C)C)cc3n2)cc1,14,39,80*,-376,76*,-152,-15,-1,40,5,-3
Cc1cccnc1Nc1nc(-c2ccc(O)c(O)c2)cs1,12,92*,66*,11,92*,19,89*,89*,96*,45,86*
O=C(Nc1cccnc1)c1ccc(C(=O)Nc2cccnc2)cc1,0,-2,5,12,2,4,·,·,·,·,·
CCN1C[C@@H]2[C@@H]3C(=O)N(C)C(=O)[C@@H]3[C@](CC)(C1=O)N2C(=O)c1ccc(F)cc1,·,·,·,9,·,·,·,·,·,·,·
Oc1cccc(CN2CCOCC2)c1O,·,·,·,36,·,·,·,·,·,·,·
Brc1ccc(NCc2nnc3n2CCCCC3)cc1,-1,-2,99*,8,-10,-27,9,10,7,2,5
CN(C(=O)c1nn(C)c2c1CSc1ccccc1-2)c1ccccc1Cl,-1,-2,6,7,-1,8,·,·,·,·,·
COc1ccc(-c2cc(C(=O)Nc3ccccc3F)on2)cc1,4,11,70*,-1,35,-3,22,16,13,16,1
COc1cccc(/C=N/NC(=O)N/N=C/c2cccc(OC)c2O)c1O,-10,50*,1,-2,50,2,-3,39,65*,61*,27
Cc1ccc(F)cc1N=Cc1c(O)c2ccccc2oc1=O,3,-6,-11,-85,-5,-2,·,·,·,·,·
COc1ccc(C(=O)CC(=O)c2ccc(OC)cc2)cc1,2,2,-5,-258,9,11,·,·,·,·,·
